Results: paper PMC10582678 (Clinical and Translational Science, 2023)

How the values were obtained:
[1] = Safety, adverse events, food effect study; format: in vivo, human; details: for AEs / Increased blood triglycerides / Abdominal discomfort / Constipation / Decreased leukocyte count / Decreased lymphocyte count / Decreased neutrophil count / Dermatitis allergic / Dyspepsia / Increased ALT / Increased AST / Increased blood bilirubin / Increased blood cholesterol / Increased blood creatinine / Lethargy / Mouth ulceration / Oropharyngeal pain / Sinus arrythmia / Treatment discontinuation due to AEs / Upper respiratory tract infection: Food effect 600 mg, n (%)
Summary of the method: (§1)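 Safety was monitored by vital signs, clinical laboratory tests, physical examination, 12-lead ECG, AEs and SAEs. AEs were coded with MedDRA 23.1 and graded by CTCAE 5.0. Subjects were discharged 6 days after the last dose, with a follow-up visit 8–14 days after the last dose. The safety set comprised randomized subjects who received active drug or placebo and had post-dose safety data.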

[2] = Preclinical safety in beagles; format: in vivo; details: stated in introduction
[3] = test system: EGFR, ITK, Lck, SRC, LYN, and JAK3; experiment: Selectivity for BTK over other kinases; format: biochemical; details: stated in introduction
[4] = Safety, adverse events, single ascending dose; format: in vivo, human; details: for AEs / Decreased leukocyte count / Decreased neutrophil count / Increased ALT / Increased blood cholesterol / Increased blood triglycerides / Abdominal discomfort / Constipation / Decreased lymphocyte count / Dermatitis allergic / Dyspepsia / Increased AST / Increased blood bilirubin / Increased blood creatinine / Lethargy / Mouth ulceration / Oropharyngeal pain / Sinus arrythmia / Treatment discontinuation due to AEs / Upper respiratory tract infection: n (%)
Summary of the method: as §1

[5] = 27 subjects who received SAD 100 to 800 mg

N#CN1C[C@H](n2nc(-c3ccc(Oc4ccc(Cl)cn4)cc3)c(C(N)=O)c2N)CCC12CC2 [SN1011, 5-amino-3-(4-((5-chloro-2-pyridinyl)oxy)phenyl)-1-((6R)-4-cyano-4-azaspiro[2.5]octan-6-yl)-1H-pyrazole-4-carboxamide]
700 fold: selectivity for BTK over other kinases [3]
acceptable safety profile: safety profile [2]
8.3%: subjects with AE leading to study discontinuation ([1]; food effect study, 12 subjects, increased triglycerides, grade 3)
0: Abdominal discomfort ([1]; column Fasted-Fed) | Constipation ([1]; column Fasted-Fed) | Decreased leukocyte count ([1]; column Fasted-Fed) | Decreased lymphocyte count ([1]; column Fasted-Fed) | Decreased neutrophil count ([1]; column Fasted-Fed) | Dermatitis allergic ([1]; column Fasted-Fed) | Dyspepsia ([1]; column Fasted-Fed) | Increased ALT ([1]; column Fasted-Fed) | Increased AST ([1]; column Fasted-Fed) | Increased blood bilirubin ([1]; column Fasted-Fed) | Increased blood cholesterol ([1]; column Fasted-Fed) | Increased blood creatinine ([1]; column Fasted-Fed) | Lethargy ([1]; column Fasted-Fed) | Mouth ulceration ([1]; column Fasted-Fed) | Oropharyngeal pain ([1]; column Fasted-Fed) | Sinus arrythmia ([1]; column Fasted-Fed) | Upper respiratory tract infection ([1]; column Fasted-Fed) | Abdominal discomfort ([1]; column Fed-Fasted) | Constipation ([1]; column Fed-Fasted) | Decreased leukocyte count ([1]; column Fed-Fasted) | Decreased lymphocyte count ([1]; column Fed-Fasted) | Decreased neutrophil count ([1]; column Fed-Fasted) | Dermatitis allergic ([1]; column Fed-Fasted) | Dyspepsia ([1]; column Fed-Fasted) | Increased ALT ([1]; column Fed-Fasted) | Increased AST ([1]; column Fed-Fasted) | Increased blood cholesterol ([1]; column Fed-Fasted) | Increased blood creatinine ([1]; column Fed-Fasted) | Lethargy ([1]; column Fed-Fasted) | Mouth ulceration ([1]; column Fed-Fasted) | Oropharyngeal pain ([1]; column Fed-Fasted) | Sinus arrythmia ([1]; column Fed-Fasted) | Treatment discontinuation due to AEs ([1]; column Fed-Fasted) | Upper respiratory tract infection ([1]; column Fed-Fasted) | AEs ([4]; SAD 100 mg, any grade) | Decreased leukocyte count ([4]; SAD 100 mg, any grade) | Decreased neutrophil count ([4]; SAD 100 mg, any grade) | Increased ALT ([4]; SAD 100 mg, any grade) | Increased blood cholesterol ([4]; SAD 100 mg, any grade) | Increased blood triglycerides ([4]; SAD 100 mg, any grade) | Abdominal discomfort ([4]; SAD 100 mg) | Constipation ([4]; SAD 100 mg) | Decreased lymphocyte count ([4]; SAD 100 mg) | Dermatitis allergic ([4]; SAD 100 mg) | Dyspepsia ([4]; SAD 100 mg) | Increased AST ([4]; SAD 100 mg) | Increased blood bilirubin ([4]; SAD 100 mg) | Increased blood creatinine ([4]; SAD 100 mg) | Lethargy ([4]; SAD 100 mg) | Mouth ulceration ([4]; SAD 100 mg) | Oropharyngeal pain ([4]; SAD 100 mg) | Sinus arrythmia ([4]; SAD 100 mg) | Treatment discontinuation due to AEs ([4]; SAD 100 mg) | Upper respiratory tract infection ([4]; SAD 100 mg) | Decreased leukocyte count ([4]; SAD 200 mg, any grade) | Decreased neutrophil count ([4]; SAD 200 mg, any grade) | Abdominal discomfort ([4]; SAD 200 mg) | Constipation ([4]; SAD 200 mg) | Decreased lymphocyte count ([4]; SAD 200 mg) | Dermatitis allergic ([4]; SAD 200 mg) | Dyspepsia ([4]; SAD 200 mg) | Increased AST ([4]; SAD 200 mg) | Increased blood bilirubin ([4]; SAD 200 mg) | Increased blood creatinine ([4]; SAD 200 mg) | Lethargy ([4]; SAD 200 mg) | Mouth ulceration ([4]; SAD 200 mg) | Oropharyngeal pain ([4]; SAD 200 mg) | Sinus arrythmia ([4]; SAD 200 mg) | Treatment discontinuation due to AEs ([4]; SAD 200 mg) | Upper respiratory tract infection ([4]; SAD 200 mg) | Decreased leukocyte count ([4]; SAD 400 mg, any grade) | Decreased neutrophil count ([4]; SAD 400 mg, any grade) | Increased ALT ([4]; SAD 400 mg, any grade) | Increased blood cholesterol ([4]; SAD 400 mg, any grade) | Abdominal discomfort ([4]; SAD 400 mg) | Constipation ([4]; SAD 400 mg) | Decreased lymphocyte count ([4]; SAD 400 mg) | Dermatitis allergic ([4]; SAD 400 mg) | Dyspepsia ([4]; SAD 400 mg) | Increased AST ([4]; SAD 400 mg) | Increased blood bilirubin ([4]; SAD 400 mg) | Increased blood creatinine ([4]; SAD 400 mg) | Lethargy ([4]; SAD 400 mg) | Mouth ulceration ([4]; SAD 400 mg) | Oropharyngeal pain ([4]; SAD 400 mg) | Sinus arrythmia ([4]; SAD 400 mg) | Treatment discontinuation due to AEs ([4]; SAD 400 mg) | Upper respiratory tract infection ([4]; SAD 400 mg) | Increased ALT ([4]; SAD 600 mg, any grade) | Increased blood cholesterol ([4]; SAD 600 mg, any grade) | Increased blood triglycerides ([4]; SAD 600 mg, any grade) | Abdominal discomfort ([4]; SAD 600 mg) | Constipation ([4]; SAD 600 mg) | Decreased lymphocyte count ([4]; SAD 600 mg) | Dermatitis allergic ([4]; SAD 600 mg) | Dyspepsia ([4]; SAD 600 mg) | Increased AST ([4]; SAD 600 mg) | Increased blood bilirubin ([4]; SAD 600 mg) | Increased blood creatinine ([4]; SAD 600 mg) | Lethargy ([4]; SAD 600 mg) | Mouth ulceration ([4]; SAD 600 mg) | Oropharyngeal pain ([4]; SAD 600 mg) | Sinus arrythmia ([4]; SAD 600 mg) | Treatment discontinuation due to AEs ([4]; SAD 600 mg) | Upper respiratory tract infection ([4]; SAD 600 mg) | Increased ALT ([4]; SAD 800 mg, any grade) | Increased blood cholesterol ([4]; SAD 800 mg, any grade) | Abdominal discomfort ([4]; SAD 800 mg) | Constipation ([4]; SAD 800 mg) | Decreased lymphocyte count ([4]; SAD 800 mg) | Dermatitis allergic ([4]; SAD 800 mg) | Dyspepsia ([4]; SAD 800 mg) | Increased AST ([4]; SAD 800 mg) | Increased blood bilirubin ([4]; SAD 800 mg) | Increased blood creatinine ([4]; SAD 800 mg) | Lethargy ([4]; SAD 800 mg) | Mouth ulceration ([4]; SAD 800 mg) | Oropharyngeal pain ([4]; SAD 800 mg) | Sinus arrythmia ([4]; SAD 800 mg) | Treatment discontinuation due to AEs ([4]; SAD 800 mg) | Upper respiratory tract infection ([4]; SAD 800 mg) | Abdominal discomfort ([4]; SAD All SN1011, N = 27) | Constipation ([4]; SAD All SN1011, N = 27) | Decreased lymphocyte count ([4]; SAD All SN1011, N = 27) | Dermatitis allergic ([4]; SAD All SN1011, N = 27) | Dyspepsia ([4]; SAD All SN1011, N = 27) | Increased AST ([4]; SAD All SN1011, N = 27) | Increased blood bilirubin ([4]; SAD All SN1011, N = 27) | Increased blood creatinine ([4]; SAD All SN1011, N = 27) | Lethargy ([4]; SAD All SN1011, N = 27) | Mouth ulceration ([4]; SAD All SN1011, N = 27) | Oropharyngeal pain ([4]; SAD All SN1011, N = 27) | Sinus arrythmia ([4]; SAD All SN1011, N = 27) | Treatment discontinuation due to AEs ([4]; SAD All SN1011, N = 27) | Upper respiratory tract infection ([4]; SAD All SN1011, N = 27)
7.4%: white blood cell count decreased [4, 5]
14.8%: neutrophil count decreased [4, 5]
1 (16.7): Increased ALT ([4]; SAD 200 mg, any grade) | Increased blood cholesterol ([4]; SAD 200 mg, any grade) | Decreased leukocyte count ([4]; SAD 600 mg, any grade) | Decreased leukocyte count ([4]; SAD 800 mg, any grade) | Decreased neutrophil count ([4]; SAD 800 mg, any grade) | Increased blood triglycerides ([4]; SAD 800 mg, any grade)
5 (18.5): Increased blood triglycerides ([4]; SAD All SN1011, N = 27)
18.5%: blood triglycerides increased [4, 5]
2 (18.2): AEs ([1]; column Fed-Fasted)
58.3%: subjects who experienced AEs ([1]; food effect study, 12 subjects, 600 mg)
2 (7.4): Decreased leukocyte count ([4]; SAD All SN1011, N = 27)
1 (3.7): Increased ALT ([4]; SAD All SN1011, N = 27) | Increased blood cholesterol ([4]; SAD All SN1011, N = 27)
13: number of AEs [4, 5]
33.3%: subjects who experienced AEs [4, 5]
1 (8.3): Treatment discontinuation due to AEs ([1]; column Fasted-Fed)
4 (33.3): Increased blood triglycerides ([1]; column Fasted-Fed)
4 (14.8): Decreased neutrophil count ([4]; SAD All SN1011, N = 27)
1 (9.1): Increased blood bilirubin ([1]; column Fed-Fasted) | Increased blood triglycerides ([1]; column Fed-Fasted)
2 (33.3): AEs ([4]; SAD 200 mg, any grade) | Increased blood triglycerides ([4]; SAD 200 mg, any grade) | AEs ([4]; SAD 400 mg, any grade) | Increased blood triglycerides ([4]; SAD 400 mg, any grade) | AEs ([4]; SAD 800 mg, any grade)
5 (41.7): Increased blood triglycerides ([1]; Total N = 12) | AEs ([1]; column Fasted-Fed)
7 (58.3): AEs ([1]; Total N = 12)
3 (50.0): AEs ([4]; SAD 600 mg, any grade) | Decreased neutrophil count ([4]; SAD 600 mg, any grade)
